Reference: ChEMBL document CHEMBL3407447, “Probing the molecular and structural elements of ligands binding to the active site versus an allosteric pocket of the human farnesyl pyrophosphate synthase” (Bioorg Med Chem Lett, 2015)
Active and inactive are the calls of the source. The calls are words filed in the database; no cut-off is given here.

Legend:
[1] = biological target: T1, Farnesyl pyrophosphate synthase (Homo sapiens) (UniProt P14324); assay: Inhibition of human FPPS at 10 uM
T1 sequence (whole entry): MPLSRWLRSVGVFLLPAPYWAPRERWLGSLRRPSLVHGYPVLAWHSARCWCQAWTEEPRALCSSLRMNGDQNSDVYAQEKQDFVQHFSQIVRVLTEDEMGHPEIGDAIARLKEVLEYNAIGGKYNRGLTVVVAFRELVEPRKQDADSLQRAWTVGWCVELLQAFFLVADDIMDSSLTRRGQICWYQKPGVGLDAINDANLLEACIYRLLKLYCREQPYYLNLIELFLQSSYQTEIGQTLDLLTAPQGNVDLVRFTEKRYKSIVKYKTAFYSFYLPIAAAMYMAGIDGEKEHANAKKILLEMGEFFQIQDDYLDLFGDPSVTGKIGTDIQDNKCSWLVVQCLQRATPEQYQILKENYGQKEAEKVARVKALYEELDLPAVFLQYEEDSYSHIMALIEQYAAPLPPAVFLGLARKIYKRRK
Procedure, shortened: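 Single fixed-concentration screen in the human FPPS enzyme inhibition assay, run alongside two known bisphosphonate inhibitors as positive controls.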

Rattus norvegicus = assay: Reduction in hypercalcemia in sc dosed rat; format: functional; settings: read-out: MED
[2] = biological target: T2, Farnesyl pyrophosphate synthase (Homo sapiens, UniProt P14324); assay: Inhibition of human FPPS
T2 sequence (P14324 whole entry): T1 sequence (whole entry)

Compound	inhibition [1]	minimal effective dose (Rattus norvegicus)	IC50 [2]
Cn1cc(CC(P(=O)(O)O)P(=O)(O)O)c2ccccc21	Active		
Cc1[nH]c2ccccc2c1CC(P(=O)(O)O)P(=O)(O)O	Active		
Cn1c(NCC(P(=O)(O)O)P(=O)(O)O)nc2ncccc21	Active		
Cc1c(CC(P(=O)(O)O)P(=O)(O)O)c2ccccc2n1C	Active		
CCn1cc(CC(P(=O)(O)O)P(=O)(O)O)c2ccccc21	Active		
CC(C)(C)c1[nH]c2ccccc2c1CC(P(=O)(O)O)P(=O)(O)O	Active		
Cn1c(NCC(P(=O)(O)O)P(=O)(O)O)nc2cccnc21	inactive		
CC(c1[nH]c2ccccc2c1CC(P(=O)(O)O)P(=O)(O)O)C1CCCC1 (centres undefined)	Active		
O=P(O)(O)C(O)(Cc1cnc2ccccn12)P(=O)(O)O [MINODRONIC ACID]		0.03 mg/kg	
CC(C)C(C)c1[nH]c2ccccc2c1CC(P(=O)(O)O)P(=O)(O)O (centres undefined)	Active		
CC(C)n1cc(CC(P(=O)(O)O)P(=O)(O)O)c2ccccc21	Active		
O.O=P(O)(O)C(O)(Cn1ccnc1)P(=O)(O)O [ZOLEDRONIC ACID]		0.03 mg/kg	
CC(C)C(C)c1[nH]c2ccc(-c3ccccc3)cc2c1CC(P(=O)(O)O)P(=O)(O)O (centres undefined)	Active		1100 nM
